Results pooled from the literature.
Lines come from different studies, so protocols differ.
Target: Death-associated protein kinase 3 (DAPK3, Homo sapiens, UniProt O43293)

SMILES	assay	conditions	quantity	result
Clc1ccc(Nc2nnc(Cc3ccncc3)c3ccccc23)cc1	cell-free assay	0.5 µM	remaining signal	107%
O=C(Nc1cnn(-c2csc(C(=O)NC3COC3)c2)c1)Nc1c(F)cccc1Cl	enzyme activity, inhibitor	5 µM	remaining activity	108%
Cc1ccc(C(=O)Nc2ccc(CN3CCN(C)CC3)c(C(F)(F)F)c2)cc1C#Cc1cnc2cccnn12	enzyme activity, inhibitor	23.5 nM	remaining activity	99%
CC(C)(O)[C@H]1CC[C@H](Nc2ccc3ncc(-c4cccc(C(F)(F)F)c4)n3n2)CC1	enzyme activity, inhibitor	1 µM	remaining activity	120%
CSc1cccnc1N1CCN(Cc2nc3ccccc3[nH]2)CC1	cell-free assay, competition with immobilised ligand	1 µM	remaining binding	100%
Cc1cnc(NC2CCOCC2)nc1-n1cnc(C(=O)NC(CN)c2cc(F)cc(Cl)c2)c1 (stereo not shown)	enzyme activity, inhibitor, radiometric	1 µM	remaining activity	107%
Cn1c2c(c3ccc(Cl)c(Cl)c31)C(C#N)C1(CCNCC1)NC2=O (racemic)	thermal stability, DSF	10 µM	ΔTm	> 8 °C
Cc1cc(NC(=O)c2cccc(S(F)(F)(F)(F)F)c2)cc(-n2ccn3nc(-c4cccnc4)cc23)c1	cell-free assay, competition with immobilised ligand	1 µM	remaining binding	100%
Cc1ccc(NC(=O)c2ccc(C)c(C(F)(F)F)c2)cc1C#Cc1nn(C2CCC(O)CC2)c2ncnc(N)c12 (stereo not shown)	cell-free assay	10 µM	remaining signal	110%
O=C(Nc1cccnn1)N1CCC(=Cc2cccc(Oc3ccc(C(F)(F)F)cn3)c2)CC1	cell-free assay, competition with immobilised ligand	1 µM	remaining binding	79%
CC(C)(C)c1nc(-c2cccc(NS(=O)(=O)c3c(F)cccc3F)c2F)c(-c2ccnc(N)n2)s1	enzyme activity, inhibitor, radiometric	1 µM	remaining activity	54%
CCN(CC)CCNC(=O)c1c(C)[nH]c(/C=C2\C(=O)Nc3ccc(F)cc32)c1C	enzyme activity, inhibitor	0.3 µM	inhibition	35%
N#CCCc1ccc2c(c1)-c1[nH]c3ccc([N+](=O)[O-])cc3c1CC(=O)N2	cell-free assay	0.5 µM	remaining signal	99.3%
O=S(=O)(NC1CCC(c2cc(F)ccc2F)(S(=O)(=O)c2ccc(Cl)cc2)CC1)C(F)(F)F (stereo not shown)	cell-free assay, competition with immobilised ligand	1 µM	remaining binding	97%
COc1cc2ncnc(Nc3ccc(Oc4ccccc4)cc3C)c2cc1OC	enzyme activity, inhibitor	1 µM	inhibition	-4%
Cc1ccc(Nc2nccc(N(C)c3ccc4c(C)n(C)nc4c3)n2)cc1S(N)(=O)=O	enzyme activity, inhibitor	10 µM	inhibition	-2%
CCCCN(CCCC)C(=O)CN1C[C@H](c2cc(OC)c3c(c2)OCO3)[C@@H](C(=O)O)[C@@H]1CC(C)(C)CCC	cell-free assay, competition with immobilised ligand	1 µM	remaining binding	100%
COc1cc(-c2cc(-c3ccc(N4CCNCC4)cc3)cnc2C)cc(OC)c1OC	enzyme activity, inhibitor	0.1 µM	inhibition	1%
Cc1nc(Cc2cccc(C(F)(F)F)c2)sc1-c1ccc(C(N)=O)nc1	cell-free assay, competition with immobilised ligand	1 µM	remaining binding	88%
CS(=O)(=O)CCNCc1ccc(-c2ccc3ncnc(Nc4ccc(OCc5cccc(F)c5)c(Cl)c4)c3c2)o1	cell-free assay	0.5 µM	remaining signal	97.4%
N#CC1(c2ccccn2)CCN(Cc2cc(C(=O)N3CCCC3)c(=O)n3ccccc23)CC1	cell-free assay, competition with immobilised ligand	1 µM	remaining binding	86%
CNC(=O)c1cc(Oc2ccc(NC(=O)Nc3ccc(Cl)c(C(F)(F)F)c3)cc2)ccn1	cell-free assay	0.5 µM	remaining signal	92.9%
